Here are results for 1 molecule from paper PMC3148415 (Molecular pharmaceutics, 2011).

The structures appear in SMILES notation.

The series has as its system U87MG human glioma xenografts. Kind of series: Biodistribution in athymic nude mice bearing U87MG human glioma xenografts. It counts as in vivo. The note with it: 4 h p.i., tail vein injection. The method, boiled down:
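Female athymic nu/nu mice carried U87MG xenografts (5 × 10^6 cells s.c. in both upper shoulder flanks) and were used 4 weeks after inoculation. HPLC-purified 64Cu tracer in saline (~30 μCi/mL, 0.20 μm filtered) was given at ~3 μCi by tail vein. Five mice per time point (0.5, 1, 2, 4, 24 h p.i.) were killed by pentobarbital overdose. Heart blood and organs were weighed and γ-counted, giving %ID/g and %ID/organ.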
(In general: A xenograft is tissue or cells of one species grown in another, often human tumour cells in immunodeficient mice.)

With `[Cl][64Cu][Cl]` [^64CuCl2], the tumor uptake is listed as 1.8 %ID/g.
